What was measured:
Thyroid hormone receptor = target: T1, Thyroid hormone receptor (Homo sapiens, UniProt P10827+P10828); test: Agonist activity at THR in HepG2 cells by whole cell assay; format: functional, cell-based
T1 sequence (P10827 whole entry): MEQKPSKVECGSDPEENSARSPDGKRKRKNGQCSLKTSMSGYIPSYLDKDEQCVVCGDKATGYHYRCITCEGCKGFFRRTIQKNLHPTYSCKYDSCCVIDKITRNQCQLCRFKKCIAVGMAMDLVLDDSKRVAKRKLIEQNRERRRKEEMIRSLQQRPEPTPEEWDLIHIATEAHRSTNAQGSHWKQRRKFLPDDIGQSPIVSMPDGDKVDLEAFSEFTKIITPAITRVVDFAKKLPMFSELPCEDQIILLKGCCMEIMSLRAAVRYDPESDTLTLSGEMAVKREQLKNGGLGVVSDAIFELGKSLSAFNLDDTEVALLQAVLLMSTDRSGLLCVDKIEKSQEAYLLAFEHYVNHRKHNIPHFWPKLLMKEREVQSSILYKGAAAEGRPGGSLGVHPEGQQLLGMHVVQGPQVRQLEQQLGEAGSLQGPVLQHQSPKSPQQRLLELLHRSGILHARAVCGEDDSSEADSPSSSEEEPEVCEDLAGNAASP
T1 sequence (P10828 whole entry): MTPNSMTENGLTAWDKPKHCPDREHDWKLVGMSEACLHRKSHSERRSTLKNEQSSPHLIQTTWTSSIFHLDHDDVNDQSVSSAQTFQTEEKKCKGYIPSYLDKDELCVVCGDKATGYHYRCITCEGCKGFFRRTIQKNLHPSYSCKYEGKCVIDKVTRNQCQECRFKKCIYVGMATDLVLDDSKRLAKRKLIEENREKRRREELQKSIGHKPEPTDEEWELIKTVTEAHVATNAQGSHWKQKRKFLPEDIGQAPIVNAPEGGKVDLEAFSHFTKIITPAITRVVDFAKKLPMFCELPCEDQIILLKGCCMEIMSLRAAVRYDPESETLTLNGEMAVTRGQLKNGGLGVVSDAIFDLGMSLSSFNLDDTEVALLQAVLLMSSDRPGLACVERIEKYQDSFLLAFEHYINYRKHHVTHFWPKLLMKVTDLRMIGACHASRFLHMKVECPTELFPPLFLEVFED

Mus musculus [1] = test: Reduction in serum cholesterol in NMIR mouse at 0.1 mg/kg, po after 7 days; format: functional; parameters: scale not given: the % may be the effect or the level left
Outline: (§1)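 At study end, blood was taken retro-orbitally. Serum cholesterol (and triglycerides) were measured enzymatically with commercial kits on an autoanalyzer. Reduction is expressed as percent versus the control group.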

Mus musculus [2] = test: Increase in heart weight in C57BL/6J mouse at 0.3 mg/kg, po after 11 days; format: functional
Outline: (§2)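 C57BL/6J mice, 10-12 per group, dosed orally by gavage once daily for 11 days in solutol/ethanol/water 10:10:80. Doses were 0.1, 0.3 and 3.0 mg/kg, given as the ethyl ester. At study end, heart rate was measured by non-invasive tail cuff, then the animals were sacrificed and hearts weighed. Heart weight change is expressed versus control.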

Mus musculus [3] = test: Reduction in serum cholesterol in NMIR mouse at 3.0 mg/ kg, po after 7 days; format: functional; parameters: scale not given: the % may be the effect or the level left; outline: as §1
Mus musculus [4] = test: Increase in heart weight in C57BL/6J mouse at 0.1 mg/kg, po after 11 days; format: functional; outline: as §2
Mus musculus [5] = test: Reduction in serum cholesterol in NMIR mouse at 0.3 mg/ kg, po after 7 days; format: functional; parameters: scale not given: the % may be the effect or the level left; outline: as §1
Mus musculus [6] = test: Reduction in serum cholesterol in NMIR mouse at 1.0 mg/ kg, po after 7 days; format: functional; parameters: scale not given: the % may be the effect or the level left; outline: as §1
Mus musculus [7] = test: Increase in heart weight in C57BL/6J mouse at 3.0 mg/kg, po after 11 days; format: functional; outline: as §2

Row | EC50 (Thyroid hormone receptor) [nM] | Compound | other results
1 | 70 | CC(C)c1cc(Oc2c(C(C)C)cc(CC3SC(=O)NC3=O)cc2C(C)C)ccc1O (centres undefined) | 
2 | 1000 | CC(C)c1cc(Oc2ccc3oc(C(=O)O)cc3c2)ccc1O | 
3 | 1000 | COc1ccc(Oc2c(Br)cc3oc(C(=O)O)cc3c2Br)cc1C(C)C | 
4 | 210 | O=C(O)c1cc2c(Br)c(Oc3ccc(O)c(C(=O)c4ccc(F)cc4)c3)c(Br)cc2o1 | 
5 | 22 | O=C(O)c1cc2c(Br)c(Oc3ccc(O)c(C(O)c4ccc(F)cc4)c3)c(Br)cc2o1 (centres undefined) | 
6 | 0.08 | Cc1cc(CC2SC(=O)NC2=O)cc(C)c1Oc1ccc(O)c(C(C)C)c1 (centres undefined) | 
7 | 110 | Cc1cc2oc(C(=O)O)cc2c(C)c1Oc1ccc(O)c(C(C)C)c1 | 
8 | 5.1 | Cc1cc2c(c(C)c1Oc1ccc(O)c(C(C)C)c1)CC(CC(=O)O)O2 (centres undefined) | 
9 | 0.3 | Cc1cc2c(CC(=O)O)coc2c(C)c1Oc1ccc(O)c(C(C)C)c1 | Activity (Mus musculus [1]): 32%; Activity (Mus musculus [2]): 17%; Activity (Mus musculus [3]): 41%; Activity (Mus musculus [4]): 12%; Activity (Mus musculus [5]): 34%; Activity (Mus musculus [6]): 39%; Activity (Mus musculus [7]): 27%
10 | 0.06 | Cc1ccc(CC2CC(=O)NC(=O)S2)c(C)c1Oc1ccc(O)c(C(C)C)c1 (centres undefined) | 
11 | 1000 | Cc1cc2c(CC(=O)O)coc2c(C)c1Oc1ccc(O)cc1 | 
12 | 7 | CC(C)c1cc(Oc2c(Br)cc3oc(C(=O)O)cc3c2Br)ccc1O | 
